{"source": "paper PMC6894423", "about": "(Journal of molecular and cellular cardiology, 2019)", "key": {"mAb TnI-1": {"system": "mAb TnI-1", "assay": "Competitive ELISA affinity titration against mAb TnI-1", "format": "binding", "settings": "compared with wild type at ~0.1 μM (Figure 8)", "how_it_was_run": "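Wells coated overnight at 4°C with purified bovine cardiac TnI in pH 7.0 PIPES/KCl/MgCl2 buffer, then blocked with 1% BSA. mAb TnI-1 was added at a preset sub-maximal level together with serial dilutions of biologically or chemically made peptide. Detection used HRP anti-mouse IgG and H2O2-ABTS, read at 420 nm every 5 min for 30 min. Triplicate wells; each assay repeated.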"}, "[1]": {"system": "skinned rat ventricular papillary muscle", "assay": "Force-pCa contractility of skinned rat ventricular papillary muscle", "format": "cell-based", "settings": "20 μM peptide, 15°C", "how_it_was_run": "(§1)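 Left ventricular papillary muscle was cryosectioned at 35 μm, cut into 140–150 μm strips and stored at −20°C in glycerol relaxing buffer. Strips were clip-mounted, skinned 20 min in 1% Triton X-100 and set to sarcomere length 2.0 or 2.3 μm. Isometric force was read at pCa 6.5–4.5 at 15°C, then repeated with 20 μM peptide. Curves were Hill-fitted and compared by paired t-test.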"}, "[2]": {"system": "skinned mouse ventricular papillary muscle", "assay": "Force-pCa contractility of skinned mouse ventricular papillary muscle", "format": "cell-based", "settings": "20 μM peptide, 15°C", "how_it_was_run": "as §1"}, "[3]": {"system": "skinned mouse EDL muscle fibers", "assay": "Force-pCa contractility of skinned mouse EDL muscle fibers", "format": "cell-based", "settings": "20 μM peptide; sarcomere length 2.7 μm; 15°C; N = 4", "how_it_was_run": "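Whole EDL from adult C57BL/6 mice was split along the fibres in relaxing buffer and stored at −20°C in 50% glycerol buffer. Fibres were mounted on T-clips, further skinned 20 min in 1% Triton X-100 and set to sarcomere length 2.7 μm. Force was read at pCa 6.5–4.5 at 15°C, before and after adding 20 μM peptide; curves were Hill-fitted.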"}, "[4]": {"target": "bovine cardiac α-tropomyosin (bovine, UniProt Q5KR49 1-284)", "assay": "ELISA"}}, "note": "“Also recorded” adds a separate entry of the source."}
{"molecule": "HcTnI-C27-H: R192H mutant of the C-terminal 27 amino acid peptide of human cardiac TnI (ENREVGDWHKNIDALSGMEGRKKKFES; left off: Tx3 metal-binding tag, N-terminal, cleaved | SUMO, N-terminal, cleaved)", "values": [{"measurement": "Effect on competition for mAb TnI-1 compared with wild type peptide", "setting": "mAb TnI-1", "result": "only minimum effect"}]}
{"molecule": "HcTnI-C27: C-terminal 27 amino acid peptide of human cardiac TnI (ENREVGDWRKNIDALSGMEGRKKKFES; left off: Tx3 metal-binding tag, N-terminal, cleaved | SUMO, N-terminal, cleaved)", "values": [{"measurement": "Effect on Ca^2+-sensitization by increasing sarcomere length, rat", "setting": "[1]; SL increased from 2.0 μm to 2.3 μm", "result": "completely diminishing the Ca^2+-sensitization effect; also recorded: diminished the Ca^2+-sensitization effect"}, {"measurement": "Effect on cooperativity (n), rat, SL 2.0 μm", "setting": "[1]; sarcomere length 2.0 μm, pH 7.0, N = 4", "result": "small effect on lowering pCa50 and cooperativity"}, {"measurement": "Effect on cooperativity (n), rat, SL 2.3 μm", "setting": "[1]; sarcomere length 2.3 μm, pH 7.0, n = 3", "result": "significantly decreased Ca^2+ sensitivity and cooperativity (n)"}, {"measurement": "Effect on force-pCa curves, mouse cardiac, both sarcomere lengths", "setting": "[2]; SL 2.0 μm and 2.3 μm", "result": "right-shifts of the force-pCa curves"}, {"measurement": "Effect on Ca^2+-sensitivity (force-pCa curve), mouse cardiac, SL 2.0 μm", "setting": "[2]; sarcomere length 2.0 μm, N = 3", "result": "more obvious at sarcomere length of 2.0 μm in the activated state; also recorded: decreased Ca^2+-sensitivity"}, {"measurement": "Effect on cooperativity (n), mouse cardiac, SL 2.0 μm", "setting": "[2]; sarcomere length 2.0 μm, N = 3", "result": "significantly lowered cooperativity"}, {"measurement": "Effect on Ca^2+-sensitivity (force-pCa curve), mouse cardiac, SL 2.3 μm", "setting": "[2]; sarcomere length 2.3 μm, n = 4", "result": "decreased Ca^2+-sensitivity"}, {"measurement": "Effect on myofilament Ca^2+ sensitivity, mouse EDL", "setting": "[3]", "result": "myofilament Ca^2+-desensitization effect predominantly in the activated state; also recorded: decreases in myofilament Ca^2+ sensitivity in the activated state at higher Ca^2+ concentrations"}, {"measurement": "Maximum force production, mouse EDL", "setting": "[3]", "result": "without change of maximum force production"}]}
{"molecule": "ENREVGDWRKNIDALSGMEGRKKKFES (peptide, UniProt P19429 184-210, looked up)", "note": "[C-terminal 27 amino acid peptide of human cardiac TnI (HcTnI-C27), free peptide]", "values": [{"measurement": "binding result", "setting": "[4]", "result": "binds"}]}
